Screening results: PubChem, Broad Institute
The list is not random: actives were taken first. Their share in the collection is about 2.3%.
PGC1a acetyl inh: modulators of PGC1a acetylation; U2OS PGC1a acetylation, AlphaScreen anti-acetyl-lysine; with virally co-expressed GCN5 acetyltransferase; 350,000 compounds, 0.17% hits; inhibition, % at 15.6 µM;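 active = every replicate shows inhibition of at least 40%; inconclusive = mean inhibition at least 40% but some replicate below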
Env fusion inh: inhibitors of HIV Env-mediated cell fusion; 360,000 compounds, 1.1% hits; HeLa-JRFL Env/CEM21 cell fusion, luciferase; AID 651610; inhibition, % at 12.3 µM;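 active = mean replicate inhibition score of at least 50 and every replicate individually at or above 50; inconclusive = only one of the two criteria met; inactive = mean below 50 and not all replicates reaching 50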
EWS-Fli inh: EWS/Fli transcriptional activity inhibition; A673 NR0B1-luciferase reporter, viability-normalised; 350,000 compounds, 0.67% hits; inhibition, % at 12.6 µM;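 active = mean inhibition of at least 50% after viability correction, with every replicate also passing that limit; inconclusive = mean reaches 50% but only one of two replicates passes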;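 note: firefly luciferase signal divided by Alamar Blue viability fluorescence both relative to DMSO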
F508del corr: CFTR F508del correction in bronchial cells. activity (quench increase), % at 7.58 µM. CFBE cells, YFP halide quenching; stimulated with forskolin plus potentiator P3; % fluorescence drop versus neutral controls. 350,000 compounds, 0.36% hits;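 active = mean added fluorescence quench of at least 8% versus neutral control, with both replicates also reaching 8%; inconclusive = only one of the mean or replicate conditions met; inactive = mean below 8% and not both replicates reaching 8%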;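 note: cells transiently co-express mutant CFTR-F508del with the halide-sensitive YFP; corrector assay measuring rescue of mutant channel to the surface after 24 h compound exposure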
FN deposit inh: fibronectin deposition inhibition. AH1F fibroblasts, Alexa488-fibronectin deposition fluorescence, overnight. inhibition, % at 12.6 µM. 350,000 compounds, 0.086% hits. AID 743247;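 active = mean inhibition across replicates of 30% or more, regardless of how many single replicates reach that level; inconclusive = mean under 30% yet at least half of replicates reach 30%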
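Schedule: 1 h cell adhesion before compound, then overnight fibronectin incubation; test system: AH1F fibroblast monolayer depositing Alexa488-labelled fibronectin into matrix; quantity: 10000 AH1F cells per well; probe or stimulus: fluorescent fibronectin at 24 nM final; signal: fluorescence, ex 485 nm, em 525 nm; evaluation: percent inhibition as loss of matrix-bound fibronectin fluorescence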
PAX8 inh HTS: PAX8 transcriptional activity inhibition; RMG-I TPO-luciferase reporter, SteadyGlo, 24 h; inhibition, % at 12.6 µM; 360,000 compounds, 1.2% hits; AID 652154;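 active = mean replicate inhibition at least 60% with every replicate also reaching 60%; inconclusive = only one of the two criteria is met; inactive = mean below 60% and not all replicates reaching 60%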;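 note: luciferase light reporting Pax8 driven TPO promoter activity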
A number is an active result; – = inactive; ? = inconclusive; · = not tested or not shown; [ ] = dose if it differs, or a comment.

SMILES	PGC1a acetyl inh	Env fusion inh	EWS-Fli inh	F508del corr	FN deposit inh	PAX8 inh HTS
COc1ccccc1NC(=O)CN(c1ccc(C23CC4CC(CC(C4)C2)C3)cc1)S(C)(=O)=O	–	104.4	·	·	–	·
CC(C)n1c(=S)[nH]c2cc(Cl)ccc21	69.1	–	–	–	–	–
CCN(CC)CCn1nc2c3c(cccc3c1=O)-c1ccccc1-2	·	–	–	17.7	–	?
COc1ccc(NC(=O)Nc2ccc3c(c2)C(=O)N([C@@H](C)CO)C[C@H](C)[C@H](CN(C)C)OCCCC[C@H](C)O3)cc1	–	–	–	–	·	–
O=C(c1ccccc1F)N1CCCC(c2ccccc2)C1 (stereo unspecified)	–	·	–	–	–	66.7
Cc1ccc(S(=O)(=O)N(C)C[C@@H]2OCCCC[C@H](C)Oc3ccc(N(C)C)cc3C(=O)N([C@@H](C)CO)C[C@@H]2C)cc1	–	–	–	–	–	72.9
Cc1ccc(N=C2NC(=O)/C(=C/c3cccn3C)S2)c(C)c1	·	–	–	–	–	–
COCC#Cc1ccc2c(c1)O[C@@H](CN(C)S(=O)(=O)c1ccc(C)cc1)[C@H](C)CN([C@H](C)CO)S2(=O)=O	–	–	–	–	–	·
C[C@@H]1CN([C@@H](C)CO)C(=O)c2cccc(NC(=O)Nc3ccc(C(F)(F)F)cc3)c2O[C@@H]1CN(C)CC1CCCCC1	–	·	60.6	–	·	·
CCC1=Nc2cc(C(=O)NCc3ccco3)ccc2Sc2ccccc21	·	–	·	·	–	–
COc1ccc(CN(C)C[C@@H]2OCCCC[C@H](C)Oc3ccc(NC(=O)Nc4ccc(C(F)(F)F)cc4)cc3C(=O)N([C@H](C)CO)C[C@H]2C)cc1	–	?	70.9	–	·	103.6
C[C@@H]1CCCCO[C@H](CN(C)C(=O)Cc2ccccc2)[C@H](C)CN([C@@H](C)CO)C(=O)c2cc(NC(=O)Nc3ccc(C(F)(F)F)cc3)ccc2O1	·	–	–	–	·	78.6
CCCn1c(SCC(=O)Nc2nnc(C(C)C)s2)nc2c1c(=O)n(C)c(=O)n2C	·	–	·	·	–	–
C[C@@H]1CCCCO[C@H](CN(C)C(=O)Nc2ccccc2)[C@@H](C)CN([C@@H](C)CO)C(=O)c2cc(NS(=O)(=O)c3ccc(Cl)cc3)ccc2O1	–	–	–	–	–	66
Cc1ccc(S(=O)(=O)N(C)C)cc1NC(=O)C(C)N(C)CCOc1ccc(Cl)cc1 (stereo unspecified)	·	69.2	–	–	–	–
COc1ccc(-c2cn(CC[C@H]3CC[C@@H](NC(=O)Cc4ccccn4)[C@H](CO)O3)nn2)cc1	–	–	–	–	·	76.6
CC(C)NC(=O)Nc1cccc2c1O[C@@H](CN(C)C(=O)OC(C)(C)C)[C@@H](C)CN(C)C2=O	·	·	·	·	–	·
CC(C)NC(=O)NCC[C@H]1CC[C@H](NS(=O)(=O)c2ccc(-c3ccccc3)cc2)[C@H](CO)O1	–	–	–	–	·	–
Cc1noc(C)c1CSCC(=O)Nc1nc(-c2ccc(F)c(F)c2)cs1	·	61.5	–	–	·	–
COc1ccc(-c2cn(CC[C@H]3CC[C@H](NC(=O)Cc4ccccn4)[C@H](CO)O3)nn2)cc1	–	–	–	–	·	–
O=C(NCc1ccccc1)C(c1ccc(-c2ccccc2)cc1)n1c(=O)c(-c2cc3ccccc3[nH]2)nc2ccccc21 (stereo unspecified)	·	–	–	10	–	–
CCC(=O)N1[C@@H]2Cn3c(ccc(/C=C/c4ccccc4)c3=O)[C@H]1[C@@H](C(=O)N(C)C)[C@@H]2CO	·	·	–	–	·	–
COC(=O)c1cccc(NC(=O)c2cc3ccccc3o2)c1	–	–	84.5	–	–	–
N#Cc1ccc(-c2ccc3c(c2)[C@H]2[C@H](CCN2Cc2ccc4c(c2)OCO4)[C@H](CO)N3)cc1	–	·	–	–	–	–
O=C(CSc1nc(O)cc(=O)n1-c1ccccc1)Nc1nc2ccccc2s1	–	66.6	–	·	–	–
SMILES	PGC1a acetyl inh	Env fusion inh	EWS-Fli inh	F508del corr	FN deposit inh	PAX8 inh HTS
COCC(=O)Nc1ccc2c(c1)C(=O)N(C)C[C@@H](OC)[C@H](C)CN(C(=O)c1ccccc1F)[C@@H](C)CO2	–	–	–	–	–	–
CC1CCN(C(=O)c2ccc3c(c2NCCO)C(=O)c2ccccc2C3=O)CC1	–	·	·	·	·	·
O=C(C1CC1)N1C[C@H]2[C@@H](c3ccccc31)[C@H](CO)N2C(=O)c1cccc(F)c1	–	·	–	–	·	–
Cc1ccc(S(=O)(=O)CCC(=O)c2ccc(F)cc2)cc1	·	–	·	–	–	95.5
C/C(=N\NC(=O)CCc1ccccc1)C1C(=O)c2ccccc2C1=O	–	–	–	–	–	–
C[C@H]1CN([C@@H](C)CO)C(=O)c2ccccc2-c2ccccc2CO[C@@H]1CN(C)C(=O)Nc1cccc(C(F)(F)F)c1	–	58.7[16.7 µM]	–	–	–	–
COc1cccc(C#Cc2ccc3c(c2)[C@H]2[C@H](CCN2C(=O)c2ccc4c(c2)OCO4)[C@H](CO)N3)c1	–	–	–	–	·	·
CC(C)CC#Cc1ccc2c(c1)O[C@H](CN(C)Cc1ccc(F)cc1)[C@H](C)CN([C@H](C)CO)S2(=O)=O	–	–	–	–	·	76.3
COCCN(C(=O)COC(=O)/C=C/c1cccc(OC)c1)c1c(N)n(CC(C)C)c(=O)[nH]c1=O	–	–	–	–	–	67
Cc1ccc(S(=O)(=O)N2CCN(S(=O)(=O)c3ccccc3)C2c2ccc(N(C)C)cc2)cc1 (stereo unspecified)	–	53.1	·	·	–	–
C[C@@H]1CCCCO[C@@H](CN(C)S(=O)(=O)c2cn(C)cn2)[C@H](C)CN([C@@H](C)CO)C(=O)c2cc(NS(=O)(=O)c3cn(C)cn3)ccc2O1	–	–	–	–	–	–
C[C@H](CO)N1C[C@H](C)[C@@H](CN(C)C(=O)c2ccc(F)cc2)OCc2ccccc2-c2c(n(C)c3ccccc23)C1=O	·	·	·	·	–	·
O=C1NC(=Nc2ccc(O)cc2)S/C1=C/c1ccco1	–	–	?	11	–	–
Cn1c(CN2CCCC2)nc2cc(NS(=O)(=O)c3ccc(Cl)cc3)ccc21	–	·	·	·	·	·
O=S1(=O)c2ccc(Br)cc2N2CCC[C@H]2CN1Cc1ccccc1	–	–	–	9.5	–	–
C[C@H](CO)N1C[C@H](C)[C@H](CN(C)C(=O)Nc2ccccc2)Oc2ccc(NC(=O)CCCCCC(=O)Nc3ccccc3N)cc2C1=O	–	·	–	–	·	–
C[C@H]1CCCCO[C@H](CN(C)S(=O)(=O)c2ccc(Cl)cc2)[C@@H](C)CN([C@@H](C)CO)C(=O)c2cc(NS(=O)(=O)c3ccc(Cl)cc3)ccc2O1	–	–	–	–	–	83
CCSC1=C(C#N)C(c2ccc(Cl)cc2)C2=C(CCCC2=O)N1 (stereo unspecified)	–	57.8	·	·	–	·
CCc1n[nH]c(=S)n1/N=C/c1c(O)ccc2ccccc12	–	56.1	–	–	–	–
Cc1ccc(C(=O)NC(C#N)=C(Cl)Cl)cc1	·	–	77.1	–	–	–
O=C(C[C@@H]1CC[C@@H]2[C@H](COC[C@@H](O)CN2C(=O)c2cnccn2)O1)N1CCN(c2ccccc2)CC1	–	–	–	–	–	–
COc1cc2c(c(OC)c1OC)-c1ccc(NC(=O)c3ccc(F)cc3)c(=O)cc1[C@@H](NC(C)=O)CC2	·	–	–	–	–	–
COc1cccc(/C=C/C(=O)NCCc2ccc3c(c2)OCCO3)c1	·	–	57	·	–	–
O=C(CSc1nc2ccc([N+](=O)[O-])cc2[nH]1)NC1CCCCCC1	·	116.0	·	·	·	–
C[C@@H]1CCCCO[C@H](CN(C)S(=O)(=O)c2ccccc2)[C@H](C)CN([C@H](C)CO)C(=O)c2cc(NC(=O)Nc3ccc(C(F)(F)F)cc3)ccc2O1	–	–	–	–	–	–
CCn1cc(C(=O)NCc2ccco2)c(=O)c2cc(S(=O)(=O)N3CC(C)CC(C)C3)ccc21 (stereo unspecified)	–	–	·	·	–	63
COc1ccccc1-n1c(-c2ccccc2)c[n+]2c1CCc1ccccc1-2	–	–	–	–	–	88.4
C[C@@H]1CN([C@H](C)CO)C(=O)c2cc(NC(=O)NC3CCCCC3)ccc2O[C@@H](C)CCCCO[C@@H]1CN(C)C(=O)CCC(F)(F)F	–	–	–	–	·	·
